# The list is not random: actives were taken first. Their share in the collection is about 4%.
# SIRT5 inh – inhibitors of human sirtuin-5 desuccinylase; Q9NXA8; Purified SirT5, succinyl-peptide AMC, trypsin-coupled fluorescence; inhibition, % at 15 µM; 1.1% of 330,000 active; AID 652115; in the data active = inhibition above about 15%
# E-sel inducer – induces E-selectin expression in human endothelial cells. P16581. HUVEC E-selectin immunofluorescence imaging; normalized: neutral wells 0, TNF-alpha wells 100. activation, % at 7.58 µM. 0.37% of 260,000 active. AID 686992;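 active = mean E-selectin-positive cell signal at least 10% of the positive control, reached in at least 60% of replicates, without over 20% cell loss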
# Target sequence (P16581 whole entry, looked up): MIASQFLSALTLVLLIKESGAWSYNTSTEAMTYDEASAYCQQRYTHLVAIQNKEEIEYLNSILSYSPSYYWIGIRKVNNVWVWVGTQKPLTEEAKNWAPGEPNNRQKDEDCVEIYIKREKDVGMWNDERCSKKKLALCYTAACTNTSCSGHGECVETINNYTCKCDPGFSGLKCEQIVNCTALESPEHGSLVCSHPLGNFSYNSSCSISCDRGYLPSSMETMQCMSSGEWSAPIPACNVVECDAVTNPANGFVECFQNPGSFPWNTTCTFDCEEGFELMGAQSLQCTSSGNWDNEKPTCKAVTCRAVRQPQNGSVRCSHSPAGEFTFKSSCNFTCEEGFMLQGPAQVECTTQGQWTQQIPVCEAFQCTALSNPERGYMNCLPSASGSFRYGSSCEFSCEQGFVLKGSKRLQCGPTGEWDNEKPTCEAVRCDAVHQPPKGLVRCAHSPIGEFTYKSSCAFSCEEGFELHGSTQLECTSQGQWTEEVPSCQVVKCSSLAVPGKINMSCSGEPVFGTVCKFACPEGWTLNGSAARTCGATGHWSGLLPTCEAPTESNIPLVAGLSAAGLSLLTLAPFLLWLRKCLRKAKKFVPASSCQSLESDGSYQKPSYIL
#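 Read-out basis: % PE-positive cells; Test system: HUVEC primary endothelial cells; Technique: immunofluorescence imaging; Dosing: single-point compound dose.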
# FGF22 binding – binders of recombinant human FGF22 by thermal shift; Q9HCT0; SYPRO orange fluorescence; percent of sucrose octasulfate shift, DMSO zero; activity (Tm shift, normalised), % at 9.99 µM; 1.5% of 340,000 active; AID 651658;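 active = mean Tm shift, scaled 0 neutral to 100 positive control, at about 1.3% or above, every replicate too, limit read from the data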
# C2C12 statin – protects C2C12 myotubes from simvastatin toxicity; 0.78% of 330,000 active; ATP luminescence, 48 h; scaled: DMSO 0, geranylgeraniol control 100; rescue of ATP level, % at 7.49 µM;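 active = mean ATP rescue above about 67%, or every replicate alone reaching that limit, limit read from the data, passing the limit was not always enough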;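 also: myotubes were challenged with 10 µM simvastatin during compound exposure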
# FN deposition inh – fibronectin deposition inhibition; AID 743247; AH1F fibroblasts, Alexa488-fibronectin deposition fluorescence, overnight; inhibition, % at 12.6 µM; 0.086% of 350,000 active;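 active = mean inhibition across replicates of 30% or more, regardless of how many single replicates reach that level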
#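 material = AH1F fibroblast monolayer depositing Alexa488-labelled fibronectin into matrix | amount = 10000 AH1F cells/well | buffer or medium = DMEM plus 2% serum, read in PBS | incubation = 1 h cell adhesion before compound, then overnight fibronectin incubation | detection = fluorescence at 485 nm excitation, 525 nm emission | evaluation = percent inhibition as loss of matrix-bound fibronectin fluorescence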
# Ecoli rRNA inh – inhibits bacterial ribosomal RNA function over humanized ribosomes | E. coli WT GFP vs humanized-ribosome RFP mutants, fluorescence, 24 h; active compounds read low; DMSO median 0, no signal -100 | GFP signal change (wild-type ribosome), % (no concentration beside the values) | 1.6% of 350,000 active | AID 720706;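 active = significant combined selectivity score with lowered wild-type GFP, culture density cut under 30%, mutant RFP and density less affected; inactive = any of these conditions unmet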
# Hits are given with their value; 0 = inactive; - = no result shown.
SMILES,SIRT5 inh,E-sel inducer,FGF22 binding,C2C12 statin,FN deposition inh,Ecoli rRNA inh
CCn1c(CCC(=O)O)nc2cc(S(=O)(=O)N3CCOCC3)ccc21,-,117,0,0,0,0
C[C@@H]1CN([C@@H](C)CO)C(=O)Cc2cc(NS(=O)(=O)c3cn(C)cn3)ccc2O[C@H]1CN(C)Cc1ccc(C(=O)O)cc1,0,0,0,0,-,0
CCCNC(=O)Nc1ccc2c(c1)C(=O)N(C)C[C@H](OC)[C@H](C)CN(Cc1ccc(-c3ccccn3)cc1)[C@@H](C)CO2,-,0,-,0,0,0
C[C@@H]1CCCCO[C@H](CN(C)C(=O)CCCN(C)C)[C@H](C)CN([C@H](C)CO)C(=O)c2cc(NS(C)(=O)=O)ccc2O1,-,0,-,0,-,0
COc1ccc2c3c(n(C)c2c1)[C@H](CO)N(C(=O)CN1CCOCC1)CC31CCN(C(=O)CC2CC2)CC1,-,-,-,-,-,0
Cc1ccc(C2CC2C(=O)NNC(=S)Nc2cccc(Cl)c2)cc1 (centres undefined),-,-,-,81,0,-
COc1cc(CN(CC(C)C)S(=O)(=O)c2ccccc2Br)cc(OC)c1,-,0,43.4,0,0,0
COc1ccc(S(=O)(=O)Nc2ccc3c(c2)CC(=O)N([C@H](C)CO)C[C@@H](C)[C@@H](CN(C)Cc2ccncc2)O3)cc1,0,0,0,0,0,0
CC(C)CC#Cc1ccc2c(c1)O[C@@H](CN(C)CC1CC1)[C@@H](C)CN([C@@H](C)CO)S2(=O)=O,0,0,0,0,-,0
CC(C)n1cnc2c(NCc3ccccc3)cc(Cc3ccc(F)cc3)cc21,0,0,0,0,0,-21
Cc1cccc(Cc2c(C)[nH]c(=O)c(C#N)c2C)c1,0,0,43,-,0,0
COc1cc(OC)cc(C(=O)NCc2cc(C)nc3ccccc23)c1,0,-,44,-,0,0
CCOc1cccc(C(=O)Nc2cccc(NC(=O)c3ccco3)c2)c1,0,0,1.5,0,0,0
Cc1ccnc(N2CCC(C(=O)NNC(=O)COc3cccc4ccccc34)CC2)n1,0,0,43.5,-,0,0
O=S(=O)(N[C@@H]1CC[C@H](CCn2cc(-c3ccc(F)cc3)nn2)O[C@@H]1CO)c1ccccc1F,0,0,0,0,-,0
COc1cccc(CN2CC3(C2)[C@H](c2ccccc2)[C@@H](CO)N3Cc2cccc(OC)c2)c1,-,-,-,-,0,0
O=C(C[C@@H]1C[C@@H]2c3cc(NC(=O)NC4CCCC4)ccc3O[C@@H]2[C@@H](CO)O1)NCc1ccc2c(c1)OCO2,-,0,0,0,-,0
Cc1nonc1OCCN1CCN(c2ccc([N+](=O)[O-])cc2)CC1,0,0,0,-,0,-23
O=C(Nc1cc(Cl)ccc1-n1cncn1)c1ccc(Br)o1,0,0,13,-,0,0
CC(=O)Nc1cccc(C(=O)OCc2ccccc2)c1,-,-,-,0,0,-
CN(C)c1ccc2nc3ccc(=[N+](C)C)cc-3sc2c1,0,-,0,-,0,-53
CCNC(=S)SCCOc1ccccc1C,0,0,0,-,0,-33.9
CCCNC(=O)N1[C@@H](CO)[C@@H]2c3ccccc3N(C(=O)Nc3ccc(F)cc3)C[C@@H]21,0,0,0,0,-,0
C[C@H]1CN([C@@H](C)CO)C(=O)c2cc(NS(=O)(=O)c3ccccc3)ccc2O[C@H]1CN(C)C,0,0,-,0,0,0
Cc1cccc(-c2noc(CN(C)C(=O)c3ccco3)n2)c1,51.9,-,0,0,0,0
SMILES,SIRT5 inh,E-sel inducer,FGF22 binding,C2C12 statin,FN deposition inh,Ecoli rRNA inh
O=C(Nc1c(-c2ccccc2)[nH][nH]c1=O)c1ccc(-c2ccccc2)cc1,-,0,0,-,0,-14
COc1ccc(CCNC(=O)COC(=O)CCC(=O)c2ccc(F)cc2)cc1OC,20,0,0,-,0,0
CN(C)c1ccc(CNCC2CCCO2)cc1 (centres undefined),0,-,0,0,0,0
Cc1cc(/C=N/n2cnnc2)c(C)n1-c1ccc(Cl)cc1Cl,-,-,-,97.1,-,-
C[C@@H]1CN([C@H](C)CO)C(=O)c2cccc(NC(=O)C3CCCCC3)c2O[C@@H]1CN(C)C(=O)Nc1ccccc1,0,0,0,0,-,0
O=C(N/N=C/c1cccc([N+](=O)[O-])c1)c1cc(-c2ccc3c(c2)OCO3)n[nH]1,0,0,0,-,0,0
O=C1/C(=C\c2ccc(O)c(O)c2)SC(=S)N1Cc1ccccc1,0,0,0,0,0,0
Cc1ccc(NC(=S)NC(=O)c2ccc(F)cc2)cc1S(=O)(=O)Nc1ccccc1Cl,0,-,0,-,0,-26
CC(C)OC(=O)NCCOC(=O)Nc1ccc(Cl)cc1,0,0,0,-,0,-21.2
O=C1CCCC2=C1C(c1ccc(Br)cc1)c1c([nH]c(=S)[nH]c1=O)N2 (centres undefined),-,-,-,0,-,-
Cc1ccc(S(=O)(=O)N(C)CCCC(=O)NC(C)(C)CO)cc1,27.0,0,0,0,0,0
O=c1c(CN2CCN(c3ccccn3)CC2)coc2ccccc12,0,-,43.8,-,0,0
Cn1cc(/C=C/c2cc[n+](C)cc2)c2cc(F)ccc21,0,-,-,-,-,0
O=C(Nc1ccc2c(c1)[C@H]1C[C@@H](CC(=O)N3CCCCC3)O[C@H](CO)[C@H]1O2)NC1CCCCC1,0,0,0,-,0,0
CCOc1ccc(NC(=S)NC23CC4CC(CC(C4)C2)C3)cc1,0,-,0,0,0,0
Cc1nn(CC(=O)NCc2ccccc2)c(C)c1[N+](=O)[O-],-,-,-,84.1,-,-
COc1ccc(COCC23N=C4SCc5ccccc5CN4[C@H](c4ccccc4O2)[C@H]3COC(=O)c2ccccc2)cc1,0,-,0,-,-,-
CCOC(=O)c1c(NC(=O)c2nn(CC)cc2Br)c(C#N)nn1-c1ccccc1,-,-,-,0,0,-
O=C(Nc1ccc2c(c1)nc1n2CCN(C2CCCCC2)C1)c1ccco1,0,-,0,0,0,0
C[C@H](CO)N1C[C@H](C)[C@H](CN(C)C(=O)Nc2cccc3ccccc23)OCCCC[C@H](C)Oc2ccc(NS(=O)(=O)c3cn(C)cn3)cc2C1=O,-,0,0,-,-,0
C[C@@H]1CCCCO[C@H](CN(C)Cc2ccc(C(F)(F)F)cc2)[C@@H](C)CN([C@H](C)CO)C(=O)c2cc(NS(=O)(=O)c3ccccc3)ccc2O1,0,0,-,-,0,0
C[C@H](CO)N1C[C@H](C)[C@@H](CN(C)S(=O)(=O)c2cccs2)OCCCC[C@H](C)Oc2ccc(N(C)C)cc2C1=O,0,0,0,0,-,0

# Screens (PubChem BioAssay)
